# Screening results as filed in PubChem BioAssay.
# IDH1 mut inh = inhibitors of human IDH1 R132H. O75874. IDH1 R132H reductase, diaphorase/resazurin fluorescence, 60 min. inhibition, % at 10 µM. hit rate 0.18% among 70,000; in the data active means inhibition above about 34%; inconclusive means no clear call, values can overlap the other calls; inactive means below about 11%
# Target sequence (O75874 whole entry R132H): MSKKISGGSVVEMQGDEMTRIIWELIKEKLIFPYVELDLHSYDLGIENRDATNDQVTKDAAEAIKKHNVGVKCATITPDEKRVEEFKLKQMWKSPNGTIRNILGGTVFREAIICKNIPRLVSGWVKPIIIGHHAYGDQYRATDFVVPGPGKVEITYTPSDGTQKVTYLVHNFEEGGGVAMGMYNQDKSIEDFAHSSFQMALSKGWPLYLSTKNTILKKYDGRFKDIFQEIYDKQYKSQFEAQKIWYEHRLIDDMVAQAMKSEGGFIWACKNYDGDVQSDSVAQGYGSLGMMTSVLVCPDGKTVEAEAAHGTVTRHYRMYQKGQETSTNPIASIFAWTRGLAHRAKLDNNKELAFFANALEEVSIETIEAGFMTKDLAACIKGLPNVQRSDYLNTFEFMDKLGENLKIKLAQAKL
# Pf Dd2 growth = blocks growth of Plasmodium falciparum Dd2 parasites; P. falciparum Dd2 growth, SYBR Green, 72 h; active compounds read low; activity change, % at 10 µM; hit rate 2.3% among 94,000; AID 1159554; in the data active means activity change below about -80%; inconclusive means no clear call, values can overlap the other calls
# KDM4C inh = blocks human GASC-1 (KDM4C) demethylase activity; Q9H3R0; GST-KDM4C 2-372, H3K9me3 peptide, LANCE TR-FRET; inhibition, % at 12.5 µM; hit rate 0.15% among 96,000;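 active means mean replicate inhibition above about 25%, with at least 55% of replicates also reaching it, limit read from the data, passing the limit was not always enough; inconclusive means only one of those two conditions met; inactive means neither condition met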
#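 Assay system: GST-GASC-1 enzyme fragment 2-372 | Amount: 10 nM enzyme | Medium: HEPES buffer, pH 7.5, plus ascorbate | Reagent: H3K9me3 peptide substrate, Fe(II), 2-oxoglutarate | Doses: Single-point compound screen | Incubation: 30 min demethylation and 1 h detection at room temperature | Measured by: LANCE TR-FRET, excitation 340 nm, emissions 618 and 671 nm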
# T cruzi growth-1 = T. cruzi proliferation inhibition. AID 624255. T. cruzi beta-gal in NIH3T3, GalScreen luminescence, 90 h. inhibition, % at 8.34 µM. hit rate 5.9% among 77,000;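 active means mean inhibition above about 93%, with at least 55% of replicates each passing it, limit read from the data, passing the limit was not always enough; inconclusive means only one of those two conditions holds; inactive means neither condition holds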
# T cruzi growth-2 = inhibitors of T. cruzi proliferation. shares compounds with T cruzi growth-1. T. cruzi beta-gal in NIH3T3, GalScreen luminescence, 90 h. inhibition, % at 8.35 µM. hit rate 72% among 5,600. AID 651739;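 active means mean replicate inhibition above about 95% and at least 55% of replicates individually reaching it, limit read from the data; inconclusive means only one of the two criteria is met; inactive means neither criterion is met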
# T cruzi growth-3 = Trypanosoma cruzi proliferation inhibition; inhibition, % at 2.09 µM; shares compounds with T cruzi growth-1; hit rate 21% among 5,600; T. cruzi beta-gal in NIH3T3, GalScreen luminescence, 90 h;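 active means mean inhibition above about 95%, with at least 55% of replicates also reaching it, limit read from the data; inconclusive means meets just one of the two conditions; inactive means meets neither condition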
# NIH3T3 tox = kills mouse NIH/3T3 fibroblasts; NIH/3T3 viability, CellTiter-Glo ATP luminescence, 90 h; hit rate 14% among 5,600; shares compounds with T cruzi growth-1; AID 651742; cytotoxicity (signal decrease), % at 8.35 µM;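 active means mean signal decrease across replicates above about 35% based on untreated-well scatter, with enough replicates individually passing, limit read from the data; inconclusive means no rule stated though some were filed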
# 3T3 cytotox 2 = kills mouse NIH/3T3 fibroblasts; inhibition, % at 24.9 µM; NIH/3T3 viability, CellTiter-Glo ATP luminescence, 90 h; hit rate 56% among 5,600; shares compounds with T cruzi growth-1;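 active means mean loss of cell viability signal at or above a set limit, and enough replicates individually reaching it; inconclusive means meets only the mean limit or only the replicate share; inactive means meets neither condition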
# A number is an active result; – = inactive; ? = inconclusive; · = no result shown. In the library only some 5.8% were active in any assay of this set; here they are far more common.
SMILES,IDH1 mut inh,Pf Dd2 growth,KDM4C inh,T cruzi growth-1,T cruzi growth-2,T cruzi growth-3,NIH3T3 tox,3T3 cytotox 2
C[C@H](CO)N1C[C@H](C)[C@@H](CN(C)Cc2ccc(Oc3ccccc3)cc2)Oc2ccc(NC(=O)Nc3ccccc3)cc2C1=O,·,–,–,–,·,·,·,·
C[C@H](CO)N1C[C@H](C)[C@@H](CN(C)C(=O)C2CCC2)Oc2ncc(C#Cc3ccccc3F)cc2C1=O,–,–,–,–,·,·,·,·
N#Cc1cccc(-c2ccc([C@H]3[C@@H](CO)N4CCCCN(C(=O)Nc5ccc(F)cc5)C[C@@H]34)cc2)c1,·,–,–,122.8,109.4,–,–,–
O=C(c1cccc(F)c1)N1CCCCN2[C@H](CO)[C@@H](c3ccc(-c4ccncc4)cc3)[C@H]2C1,·,–,–,–,·,·,·,·
N#Cc1cccc(-c2ccc([C@@H]3[C@H]4CN(C(=O)Nc5ccccc5)CCCCN4[C@H]3CO)cc2)c1,·,–,–,101.5,105.2,–,–,42.1
COc1ccc(CN(C)C[C@@H]2OCCCC[C@@H](C)Oc3ccc(NC(=O)Nc4cccc5ccccc45)cc3C(=O)N([C@@H](C)CO)C[C@@H]2C)cc1,–,–,–,–,·,·,·,·
O=S(=O)(c1ccccc1F)N1CCCCN2[C@H](C1)[C@H](c1ccc(-c3ccncc3)cc1)[C@@H]2CO,·,–,–,96,112,–,–,–
C[C@H]1CN([C@@H](C)CO)C(=O)Cc2cc(NS(C)(=O)=O)ccc2O[C@H]1CN(C)S(=O)(=O)c1ccc(Cl)cc1,–,–,–,–,·,·,·,·
C[C@@H]1CN([C@H](C)CO)C(=O)c2ccccc2-c2ccccc2CO[C@H]1CN(C)S(=O)(=O)c1ccc(F)cc1,·,–,–,–,·,·,·,·
C[C@@H]1CN([C@@H](C)CO)C(=O)Cc2cc(NS(=O)(=O)c3ccc(F)cc3)ccc2O[C@@H]1CN(C)C(=O)Nc1ccc(F)cc1,·,–,–,–,·,·,·,·
COc1ccc(S(=O)(=O)N[C@H]2C=C[C@@H](CC(=O)NCCc3ccncc3)O[C@@H]2CO)cc1,–,–,–,–,·,·,·,·
CN(C)c1ccc2c(c1)[C@H]1C[C@H](CC(=O)NCc3ccc(-c4ccccc4)cc3)O[C@H](CO)[C@H]1O2,·,–,–,·,·,·,·,·
C/C=C/c1cccc(-c2nc(C(=O)NCCC)cc3c2[C@@H](CCO)N([S@](=O)C(C)(C)C)C3)c1,·,–,–,·,·,·,·,·
CC(C)CC#Cc1ccc2c(c1)O[C@@H](CN(C)CC1CCOCC1)[C@H](C)CN([C@@H](C)CO)S2(=O)=O,–,–,–,–,·,·,·,·
C[C@H](CO)N1C[C@H](C)[C@H](CN(C)C(=O)Nc2ccc(C(F)(F)F)cc2)OCCCC[C@H](C)Oc2ccc(NC(=O)Cc3ccccc3)cc2C1=O,·,–,–,?,103,102,–,33
C/C=C/c1ccc2c(c1)O[C@H](CN(C)Cc1ccccc1F)[C@H](C)CN([C@@H](C)CO)S2(=O)=O,–,–,–,119.8,110.8,–,35.9,104.7
C[C@H](CO)N1C[C@H](C)[C@H](CN(C)Cc2ccc(Oc3ccccc3)cc2)Oc2c(NC(=O)Nc3cccc4ccccc34)cccc2C1=O,–,–,–,98,99,109,–,?
CCc1csc(N2[C@@H](C#N)[C@H](c3ccc(-c4ccc(F)cc4)cc3)[C@@H]2CO)n1,·,–,–,105.5,101.7,–,–,–
C[C@@H]1CCCCO[C@@H](CN(C)Cc2ccncc2)[C@H](C)CN([C@H](C)CO)C(=O)c2cc(NC(=O)Nc3cccc4ccccc34)ccc2O1,–,–,–,98,108,–,–,–
C[C@@H]1CN([C@@H](C)CO)C(=O)Cc2cc(NC(=O)CCCN(C)C)ccc2O[C@H]1CN(C)Cc1ccncc1,–,–,–,–,·,·,·,·
CC(C)CC#Cc1ccc2c(c1)O[C@@H](CN(C)CC1CC1)[C@@H](C)CN([C@H](C)CO)S2(=O)=O,–,–,–,107.3,105.0,–,37.6,102.7
C[C@@H]1CN([C@@H](C)CO)C(=O)c2cccc(NC(=O)c3ccc(-c4nccs4)cc3)c2O[C@@H]1CN(C)S(=O)(=O)c1ccc(F)cc1,–,–,–,–,·,·,·,·
COc1ccc(S(=O)(=O)N(C)C[C@@H]2Oc3cc(C#CC4CC4)ccc3S(=O)(=O)N([C@@H](C)CO)C[C@@H]2C)cc1,·,–,–,109.8,103.8,100.9,–,26.9
C[C@H](CO)N1C[C@H](C)[C@@H](CN(C)C(=O)C2CCCCC2)Oc2cc(-c3ccc(F)cc3)ccc2S1(=O)=O,–,–,–,–,·,·,·,·
CC(C)CC#Cc1ccc2c(c1)O[C@@H](CN(C)CC1CCOCC1)[C@@H](C)CN([C@H](C)CO)S2(=O)=O,·,–,–,118,108,–,–,104
SMILES,IDH1 mut inh,Pf Dd2 growth,KDM4C inh,T cruzi growth-1,T cruzi growth-2,T cruzi growth-3,NIH3T3 tox,3T3 cytotox 2
COc1ccc(C#Cc2ccc([C@@H]3[C@H]4CN(S(=O)(=O)c5ccccc5)CCCCN4[C@H]3CO)cc2)cc1,·,–,–,–,·,·,·,·
Cc1noc(C)c1NC(=O)Nc1ccc2c(c1)C(=O)N([C@H](C)CO)C[C@H](C)[C@H](CN(C)C(=O)c1ccccc1)OCCCC[C@H](C)O2,–,–,–,–,·,·,·,·
COc1ccc(-c2ccc3c(c2)[C@@H]2[C@@H](CCN2S(=O)(=O)C2=NC(C)C=N2)[C@@H](CO)N3C)cc1 (stereo partly specified),·,–,–,?,103,–,–,–
C[C@@H]1CCCCO[C@H](CN(C)CC2CCCCC2)[C@H](C)CN([C@@H](C)CO)C(=O)c2cc(NC(=O)Nc3ccc(F)cc3)ccc2O1,·,–,–,120,97,114,54,103
CO[C@H]1CN(C)C(=O)c2cc(NC(=O)c3cccc(F)c3)ccc2OC[C@@H](C)N(C(C)=O)C[C@@H]1C,–,·,–,–,·,·,·,·
COc1ccccc1-c1nc(SCC(=O)c2ccc(O)c(O)c2)n[nH]1,–,·,·,·,·,·,·,·
CNC[C@@H]1Oc2cc(C#Cc3ccccn3)ccc2S(=O)(=O)N([C@H](C)CO)C[C@H]1C,–,–,–,103,110,–,–,–
CCS(=O)(=O)N1CC2(C1)CN(S(=O)(=O)c1ccccc1)[C@@H](CO)c1c2c2ccc(OC)cc2n1C,·,–,–,·,·,·,·,·
C[C@H](CO)N1C[C@H](C)[C@H](CN(C)C(=O)Nc2cccc3ccccc23)Oc2ccc(NC(=O)Nc3ccc(C(F)(F)F)cc3)cc2C1=O,–,–,–,–,·,·,·,·
CCCNC(=O)C[C@@H]1C[C@@H]2c3cc(NC(=O)COC)ccc3O[C@@H]2[C@H](CO)O1,–,–,–,–,·,·,·,·
COc1ccc2c3c(n(C)c2c1)[C@H](CO)NCC31CCN(C(=O)c2ccccc2)CC1,·,–,·,·,·,·,·,·
